The values that follow come from ChEMBL document CHEMBL5108057, “Development of MAO-A and 5-HT2AR Dual Inhibitors with Improved Antidepressant Activity” (J Med Chem, 2022).

One series concerns PC-12. The experiment in a line: Neurocytoprotective activity against CORT-induced damage in rat PC-12 cells at 0.5 uM measured after 24 hrs by MTT assay. The format is functional, cell-based. In outline: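 PC12 cells seeded at 5 × 10^4 cells/mL for 24 h. Medium was then replaced with compound (0.5–4.0 μM) plus 500 μM CORT (DMSO <1%) for 24 h. Viability was measured by MTT relative to the CORT model group.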

In series [1] the target is T1, Amine oxidase [flavin-containing] B (Homo sapiens, UniProt P27338).
T1 sequence (P27338 whole entry): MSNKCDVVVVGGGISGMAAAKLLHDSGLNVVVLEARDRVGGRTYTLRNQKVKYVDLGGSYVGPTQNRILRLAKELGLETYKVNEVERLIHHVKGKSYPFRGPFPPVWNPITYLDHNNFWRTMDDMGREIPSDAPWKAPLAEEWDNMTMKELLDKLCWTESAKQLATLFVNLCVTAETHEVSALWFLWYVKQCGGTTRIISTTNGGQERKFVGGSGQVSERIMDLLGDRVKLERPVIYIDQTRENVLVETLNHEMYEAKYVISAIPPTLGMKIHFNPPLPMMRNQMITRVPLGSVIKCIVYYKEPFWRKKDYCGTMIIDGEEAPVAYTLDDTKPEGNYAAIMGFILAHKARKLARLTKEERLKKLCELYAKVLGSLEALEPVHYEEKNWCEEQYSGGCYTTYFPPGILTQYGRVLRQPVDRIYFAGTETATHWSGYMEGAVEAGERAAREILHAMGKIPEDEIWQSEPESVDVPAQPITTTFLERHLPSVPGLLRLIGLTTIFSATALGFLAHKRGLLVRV
The experiment in a line: Inhibition of MAO-B (unknown origin) using p-tyramine as substrate preincubated for 15 mins followed by substrate addition and measured after 15 mins by Amplex red fluorescence based microplate reader assay.

The nature of series [2]: Cytotoxicity against human L02 cells assessed as reduction in cell growth measured after 48 hrs by MTT assay. The class given is toxicity, cell-based. The method, boiled down:
(§1)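 MTT assay: PC12, SH-SY5Y or L02 cells at 5.0 × 10^3 per well were grown for 24 h, treated with compound dilutions from 10 mM DMSO stocks, and cultured 48 h. MTT was then added for 4 h at 37 °C, formazan dissolved in DMSO, and absorbance read at 570 nm. Viability is relative to blank control; IC50 from three repeats. Media contained 10% FBS.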
For orientation: Tetrazolium assays rely on reduction of a dye to a coloured formazan, in cell work by metabolically active cells.

Series [3] in a line: Cytotoxicity against human SH-SY5Y cells assessed as reduction in cell growth measured after 48 hrs by MTT assay. The format is toxicity, cell-based. In outline: as §1
Series [4] is described as follows: Cytotoxicity against rat PC-12 cells assessed as reduction in cell growth measured after 48 hrs by MTT assay. The class given is toxicity, cell-based. The method, boiled down: as §1
For series [5], the species on record is Danio rerio. Kind of series: Antidepressant activity in reserpine-induced zebrafish AB depression model assessed as decrease in immobility time at 0.1 to 1 uM pretreated for 40 mins with reserpine followed by compound addition and measured for 7 days by open field test. The format is functional, organism-based. As to conditions: dose 0.1-1 µM, time 7.0 day. The method, boiled down: (§2)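 Zebrafish were exposed to 10 mg/L reserpine for 40 min. Compound (0.1, 0.5, 1 μM) or fluoxetine (1 μM) was given 24 h later for 7 days. Fish kept at 28.5 °C on a 14 h light/10 h dark cycle. Open-field and novel tank tests were video-tracked for distance, velocity, immobility and time in the top. Mean ± SD, n = 6.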

Series [6] is filed under the species Danio rerio. The experiment in a line: Antidepressant activity in reserpine-induced zebrafish AB depression model assessed as fast travel at 0.1 to 1 uM pretreated for 40 mins with reserpine followed by compound addition and measured for 7 days by open field test. The class given is functional, organism-based. As to conditions: dose 0.1-1 µM, time 7.0 day. In outline: as §2

The test system of series [7] is Mus musculus. The experiment in a line: Antidepressant activity in reserpine-induced ICR mouse model assessed as increase in total distance traveled at 10 to 20 mg/kg pretreated with reserpine for 3 days followed by compound addition for 1 week by open field test. The class given is functional, organism-based. The note with it: dose 10-20 mg/kg, time 1.0 weeks. In outline: (§3)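 Body weight was recorded daily. OFT: 5 min session scoring distance, speed, rearing and dejection. FST and TST: 6 min, with immobility scored over the last 4 min. Mean ± SD, n = 6; one-way ANOVA and t-test.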

The subject of series [8] is Mus musculus. Kind of series: Antidepressant activity in reserpine-induced ICR mouse model assessed as increase in mobility at 10 to 20 mg/kg pretreated with reserpine for 3 days followed by compound addition for 1 week by open field test. The note with it: dose 10-20 mg/kg, time 1.0 weeks. The class given is functional, organism-based. In outline:
as §3

For series [9], the system named is Mus musculus. Kind of series: Antidepressant activity in reserpine-induced ICR mouse model assessed as improvement in depression like behavior at 10 mg/kg pretreated with reserpine for 3 days followed by compound addition for 1 week by open field test. The format is functional, organism-based. As to conditions: time 1.0 weeks. In outline:
as §3

Series [10] relates to Mus musculus. The experiment in a line: Antidepressant activity in reserpine-induced ICR mouse model assessed as reduction in immobility time at 10 to 20 mg/kg pretreated with reserpine for 3 days followed by compound addition on day 4 to 10 by forced swimming test. The format is functional, organism-based. As to conditions: dose 10-20 mg/kg, time 6.0 day. In outline: as §3

Series [11] relates to Mus musculus. Kind of series: Antidepressant activity in chronic unpredictable mild stress ICR mouse model assessed as decrease in immobility time at 10 to 20 mg/kg measured after 2 weeks by forced swimming test. The format is functional, organism-based. As to conditions: dose 10-20 mg/kg. In outline: (§4)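 ICR mice received CUMS for 4 weeks: 11 stressors given randomly twice daily, 42 days in total. OFT: 5 min session scoring distance, speed, rearing and dejection. FST/TST: 6 min, with immobility scored over the last 4 min. Sucrose preference test was also run. Mean ± SD, n = 6.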

In series [12] the test system is Mus musculus. The experiment in a line: Antidepressant activity in chronic unpredictable mild stress ICR mouse model assessed as increase in gluco-phagy at 10 to 20 mg/kg measured after 2 weeks by sugar preference test. The note with it: dose 10-20 mg/kg. The class given is functional, organism-based. The method, boiled down: as §4
Series [13] can be described thus: Toxicity in mouse assessed as toxic effect on spleen at 10 to 20 mg/kg by H and E staining based assay. The format is organism-based. As to conditions: in vivo, dose 10-20 mg/kg. In outline:
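Mice given compound at 10 or 20 mg/kg, with fluoxetine 20 mg/kg as comparator. Paraffin tissue sections of 4 μm were cut. Staining: hematoxylin 5 min, 75% HCl-ethanol differentiation 30 s, eosin 2 min. Organs (liver, kidney, lung, heart, spleen) examined at ×400; hippocampus (CA1, CA3, DG) at ×200.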

The subject of series [14] is Mus musculus. The experiment in a line: Antidepressant activity in reserpine-induced mouse assessed as downregulation of 5-HT2AR expression at 10 to 20 mg/kg pretreated with reserpine for 3 days followed by compound addition on day 4 to 10 by Western blot analysis. The format is functional, organism-based. The note with it: dose 10-20 mg/kg, time 6.0 day. The method, boiled down:
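Whole-brain protein was quantified by BCA and diluted to 3 mg/mL, then run on 4−20% SDS-PAGE and blotted. Primary antibody at 4 °C overnight, secondary 1 h at room temperature. 5-HT1AR and 5-HT2AR levels are relative; mean ± SD, n = 3.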
Background: Immunoblotting shows a protein as a band on a membrane.

The nature of series [15]: AUC(0 to 24 hrs) in Sprague-Dawley rat at 10 mg/kg, IG measured upto 1440 mins by LC-MS/MS analysis. The class given is ADME, organism-based. Further details: time < 1440 min, dose 10 mg/kg, route ig. As to conditions: in vivo, po.
Series [16] is described as follows: MRT infinity in Sprague-Dawley rat at 2 mg/kg, iv measured upto 1440 mins by LC-MS/MS analysis. The class given is ADME, organism-based. As to conditions: in vivo.
Series [17] can be described thus: Half life in Sprague-Dawley rat at 2 mg/kg, iv measured upto 1440 mins by LC-MS/MS analysis. As to conditions: in vivo. The class given is ADME, organism-based.
Series [18] can be described thus: Cmax in Sprague-Dawley rat at 2 mg/kg, iv measured upto 1440 mins by LC-MS/MS analysis. The format is ADME, organism-based. Further details: time < 1440 min, dose 2 mg/kg, route iv. As to conditions: in vivo.
Series [19] in a line: Cmax in Sprague-Dawley rat at 10 mg/kg, IG measured upto 1440 mins by LC-MS/MS analysis. Further details: time < 1440 min, dose 10 mg/kg, route ig. The format is ADME, organism-based. As to conditions: in vivo, po.

Active and inactive are the calls of the source. The rule behind the calls is not given here. Bounds are passed on as bounds.

One may read the IC50 as the concentration at which inhibition is half-maximal. The AUC(0-t) is the area under the concentration-time curve up to a stated or last time point. Low values mean less exposure, high ones more exposure. By MRT inf is commonly meant a mean duration of stay, worked out from the concentration-time curve. By half-life is commonly meant how long it takes for the measured level to halve. The term Cmax denotes the highest concentration seen after dosing. As for `O=C1c2ccccc2-c2nccc3cc(OCCCCCN4CCN(c5ccccc5F)CC4)cc1c23`, the outcome in the series with PC-12, in the series filed under Danio rerio [5], in the series filed under Danio rerio [6], in the series on Mus musculus [7], with Mus musculus [8] and with Mus musculus [9] was Active. Moreover, the outcome in the series on Mus musculus [10], in the series on Mus musculus [11], in the series on Mus musculus [12] and in the series on Mus musculus [14] was Active. In series [1], the half-inhibitory concentration (IC50) turned out to be 1.05 µM. For the same compound, the IC50 at 48 h was above 100 µM in series [2], above 10 µM in series [3] and above 10 µM in series [4]. In addition, in series [13], the Activity entry is reported as “Non-Toxic”. The AUC(0-t) at 24 h in series [15] was 491 ng·h/mL. Also, the MRT inf in series [16] amounted to 4.19 h. In addition, the half-life in series [17] was 6.31 h. The values for the Cmax in series [18] and in series [19] were 673 ng/mL and 99.7 ng/mL, respectively.
